According to ChEMBL document CHEMBL1128426, “Cyclic variations of 3-quinolinecarboxamides and effects on antiherpetic activity” (1995):
In brackets after ≈: the same amount, converted by molar mass. Activity calls are given as the source filed them.

Assays:
[1] = test system: Vero; experiment: In vitro anti-herpetic activity against HSV-2 plaque formation in vero cells; no activity; format: functional, cell-based; conditions: Chlorocebus sabaeus
Summary of the method: (§1)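 HSV-2 plaque reduction in Vero cells. MIC is the lowest concentration that inhibited plaque formation by 50%. For active compounds, values are the mean of at least two experiments, SD under ±50%.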

[2] = test system: Vero; experiment: The compound was tested in vitro for the highest concentration (maximum tolerated level) that showed no cellular toxicity by visualization of stained cells.; format: functional, Chlorocebus sabaeus
Summary of the method: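 Maximum tolerated level, run alongside the HSV-2 plaque assay in Vero cells: the highest concentration showing no cellular toxicity when the stained cells were inspected visually.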

[3] = test system: Vero; experiment: In vitro anti-herpetic activity against HSV-2 plaque formation in vero cells.; format: functional; conditions: Chlorocebus sabaeus; summary of the method: as §1
[4] = test system: Mus musculus; experiment: The maximum tolerated dose (MTD) was defined as the highest dose of compound that did not show any signs of toxicity in mice after po administration.; format: functional
Summary of the method: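 Oral dosing in mice within the HSV-2 infection model. MTD is the highest dose showing no overt signs of toxicity.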

[5] = test system: Mus musculus; experiment: The compound was tested in vivo for the lowest dose(minimum effective dose) at which anti-herpetic activity was observed in terms of survival times of mice after po administration; no activity; format: functional, organism-based
[6] = test system: Mus musculus; experiment: The compound was tested in vivo for the lowest dose(minimum effective dose) at which anti-herpetic activity was observed in terms of survival times of mice after po administration.; format: functional; conditions: read-out: MED
Summary of the method: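 HSV-2 infection model in mice, test agent given orally. MED is the lowest dose giving survival times statistically different from placebo, based on at least two experiments for active compounds.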

[7] = test system: Mus musculus; experiment: The compound was tested in vivo for the lowest dose(minimum effective dose) at which anti-herpetic activity (HSV-2) was observed in terms of survival times of mice after po administration; no activity; format: functional, organism-based

SMILES	MIC [1]	MTL [2] [µg/mL]	MIC [3] [µg/mL]	MTD [4] [mg/kg]	MED [5]	minimal effective dose [6] [mg/kg]	MED [7]
CCn1cc2c(=O)ncnc-2c2ccc(-c3ccncc3)cc21	inactive	>100					
CCn1c(C)c2c(=O)onc-2c2ccc(-c3ccncc3)cc21		>100	2.9 (≈ 9.5 µM)	>50	inactive		
CCn1cc2c(=O)n(C)nc-2c2ccc(-c3ccncc3)cc21	inactive	3.1					
CCn1cc(C(N)=O)c(=O)c2ccc(-c3ccncc3)cc21		12.5	6.5 (≈ 22.2 µM)	50		50	
NC(=O)c1cn(-c2ccc(F)cc2)c2cc(-c3ccncc3)ccc2c1=O		6.25	0.24 (≈ 0.668 µM)	50		25	
CCn1c(C)c(C(N)=O)c(=O)c2ccc(-c3ccncc3)cc21	inactive	50					
CCn1cc2c(=O)[nH]nc-2c2ccc(-c3ccncc3)cc21		50	27 (≈ 93 µM)	>200	inactive		
Nc1nc2c(ncn2COCCO)c(=O)[nH]1 [ACYCLOVIR]		>200	1.3 (≈ 5.77 µM)	>200		12	
CCn1cc2c(=O)n(-c3ccccc3)nc-2c2ccc(-c3ccncc3)cc21	inactive	>100					
CCn1cc2c(=O)onc-2c2ccc(-c3ccncc3)cc21		>100	6.3 (≈ 21.6 µM)	>400			inactive
CCn1cc2c(O)cnc-2c2ccc(-c3ccncc3)cc21	inactive	100					
